Article PMC11704051 (Nature Communications, 2025)
“And” between values parts separate entries of the source, which are not always exact repeats. Equal values may be shown once.

Columns and labels:
[1] = test system: MTAP-deleted cancer cell lines; conditions: multiple MTAP-deleted cancer cell lines; cited from earlier work
[2] = Plasma pharmacokinetics of AG-270/S095033; format: in vivo, human
OATP1B1 = conditions: known potential; cited from earlier work
SDMA residues = assay: SDMA by IHC; format: in vivo, human; conditions: NSCLC patient, 50 mg QD
Outline: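 Paired core-needle biopsies (archival or fresh) were taken at screening/baseline and at the end of cycle 1. Tissue was fixed in 10% […] buffered formalin and paraffin-embedded. H&E confirmed tumour content, and SDMA in tumour cells was scored by IHC as an H-score. Paired comparison used a two-sided Wilcoxon matched-pairs test.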

MTAP-null tumors = conditions: cited from earlier work
[3] = test system: patients with advanced malignancies; assay: Phase 1 trial: safety and tolerability; format: in vivo, human; conditions: for DLT: cycle 1; for Patients with any TRAE / TRAE Anemia / TRAE Blood bilirubin increased/hyperbilirubinemia / TRAE Diarrhea / TRAE Fatigue / TRAE Nausea / TRAE Rash (rash, rash macular, rash maculo-popular) / TRAE Thrombocytopenia /platelet count decrease: n = 40
Outline: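 Monitoring covered AEs graded by NCI-CTCAE v4.03, SAEs, laboratory values, clinical examinations, vital signs, ECOG status, ophthalmology and ECG. DLTs were assessed over cycle 1 (28 days) of oral single-agent dosing (50–400 mg QD, 200 mg BID). Escalation used a two-parameter BLRM with EWOC: reference 650 mg total daily dose, target DLT interval [0.16, 0.33], <25% chance of excessive toxicity, increments ≤100%.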

[4] = test system: advanced solid tumors with homozygous deletion of CDKN2A/MTAP and/or loss of MTAP protein; assay: Phase 1 trial: antitumor activity by RECIST v1.1, treatment duration; format: in vivo, human
Outline: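 Adults with advanced solid tumour or lymphoma (homozygous CDKN2A and/or MTAP deletion by local FISH or sequencing, and/or central MTAP IHC with ≤20% positive tumour cells) took test compound orally on an empty stomach. Dosing was 50–400 mg QD or 200 mg BID: a single dose on C0D-3, then daily from C1D1 in 28-day cycles until progression or toxicity. Local investigators scored response by RECIST v1.1 (Lugano for lymphoma).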

methionine = assay: Plasma methionine concentration; format: in vivo, human; conditions: steady state (C1D15)
SAM = assay: Plasma SAM concentration; format: in vivo, human
Outline: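 Plasma SAM was quantified by LC-MS/MS. Baseline blood was drawn twice at screening and before the single oral dose on C0D-3. At steady state (C1D15) sampling was pre-dose and 0.5, 1, 2, 3, 4, 6, 8 and 24 h post-dose, with daily oral dosing at 50–400 mg QD or 200 mg BID. The read-out was percent change from baseline.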

UGT1A1 = conditions: known potential; cited from earlier work
mouse = mouse GLP toxicology study, non-tolerated doses; cited from earlier work
[5] = test system: MTAP-deleted urothelial cancer and lung cancer; conditions: cited from earlier work
[6] = monotherapy expansion, MTAP-deleted urothelial cancer and lung cancer

COc1ccc(-c2c(Nc3ccccn3)[nH]c3c(C4=CCCCC4)c(-c4ccccc4)nn3c2=O)cc1 [AG-270/S095033]
Effect on cell proliferation [1]: robust decrease in cell proliferation
Increase of plasma concentrations with dose ([2]; 50 mg to 200 mg): dose-proportional manner from 50 mg to 200 mg
Exposure relative to dose ([2]; 400 mg QD): less than dose proportional
Cmax ([2]; human, plasma, oral, Geometric mean Cmax, range across the dosing cohorts, C1D15): 1710 to 13600 ng/mL
half-life ([2]; human, plasma, oral, Geometric mean accumulation-based (effective) half-life (T½eff), range, C1D15, 50 to 200 mg QD and 200 mg BID): 43 to 99 h
Tmax ([2]; human, plasma, oral, Median Tmax, range across the dosing cohorts, C1D15): 1 to 6 h
half-life ([2]; human, plasma, oral, Median terminal half-life (t½), range across the tested doses): 16 to 38 h
Time at which steady-state was achieved (mean plasma trough concentrations) ([2]; most of the cohorts): ≤ 15 days
Inhibition of hepatocyte transporter OATP1B1 (OATP1B1): inhibit
SDMA reduction after 1 cycle of treatment (SDMA residues): 39%
Effect on SAM levels (MTAP-null tumors; mice bearing MTAP-null tumors): reduce the levels of SAM in both plasma and tumor tissue
Effect on tumor growth (MTAP-null tumors; mice bearing MTAP-null tumors): inhibit tumor growth in a dose- and drug exposure-dependent manner
Reduction in plasma SAM concentration associated with maximum tumor growth inhibition (MTAP-null tumors; preclinical models): 60–80%
Patients with dose-limiting ≥grade 3 / acute liver injury ([3]; 200 mg BID): two patients
Severity of thrombocytopenia ([3]; 200 mg BID): Higher grade thrombocytopenia
DLT ([3]; 1 patient at 100 mg QD): Grade 2 hypersensitivity reaction
DLT ([3]; 1 patient at 150 mg QD): Grade 3 hyperbilirubinemia and Grade 3 maculo-papular rash
DLT ([3]; 1 patient at 200 mg QD): Grade 3 neutrophil count decreased
Patients who experienced a TEAE of Grade ≥3 ([3]; 40 patients): 67.5%
Patients with AEs leading to permanent treatment discontinuation ([3]; 40 patients): 5.0%
Patients with TRAEs of Grade ≥3 ([3]; 40 patients): 17.5%
Patients with at least one DLT during cycle 1 ([3]; 40 patients): 10%
Patients with fatal SAEs (none related to treatment) ([3]; 40 patients): 5.0%
Patients with serious adverse events (SAEs) regardless of relationship ([3]; 40 patients): 57.5%
Patients with worst post-baseline ECOG score of 2 ([3]; 40 patients): 20.0%
Patients with worst post-baseline ECOG score of 3 ([3]; 40 patients): 2.5%
SAE abdominal pain ([3]; 40 patients): 5.0%
SAE liver injury ([3]; 40 patients): 5.0%
SAE pancreatitis ([3]; 40 patients): 5.0%
SAE sepsis ([3]; 40 patients): 5.0%
SAE tumor pain ([3]; 40 patients): 5.0%
TEAE non-serious blurred vision (not related to treatment) ([3]; 40 patients): 5%
TEAE non-serious supraventricular tachycardia ([3]; 40 patients): 2.5%
TEAE non-serious tachycardia ([3]; 40 patients): 5%
TEAE optic disc hemorrhage (not related to treatment) ([3]; 40 patients): 2.5%
TEAE retinal hemorrhage (not related to treatment) ([3]; 40 patients): 2.5%
TEAE serious atrial fibrillation ([3]; 40 patients): 2.5%
TEAE serious electrocardiogram T wave inversion ([3]; 40 patients): 2.5%
TEAE serious sinus tachycardia ([3]; 40 patients): 2.5%
TRAE blood bilirubin increase, any grade ([3]; 40 patients): 15%
TRAE hyperbilirubinemia, any grade ([3]; 40 patients): 12.5%
TRAE thrombocytopenia, any grade ([3]; 40 patients): 10%
Patients with any TRAE ([3]; All Grades): 28 n (%) and 28 (70.0) n (%)
TRAE Anemia ([3]; All Grades): 4 n (%) and 4 (10.0) n (%)
TRAE Blood bilirubin increased/hyperbilirubinemia ([3]; All Grades): 10 n (%) and 10 (25.0) n (%)
TRAE Diarrhea ([3]; All Grades): 3 (7.5) n (%)
TRAE Fatigue ([3]; All Grades): 10 n (%) and 10 (25.0) n (%)
TRAE Nausea ([3]; All Grades): 3 (7.5) n (%)
TRAE Rash (rash, rash macular, rash maculo-popular) ([3]; All Grades): 6 (15.0) n (%)
TRAE Thrombocytopenia /platelet count decrease ([3]; All Grades): 7 (17.5) n (%)
Patients with any TRAE ([3]; Grade 1): 10 (25.0) n (%)
TRAE Anemia ([3]; Grade 1): 1 (2.5) n (%)
TRAE Blood bilirubin increased/hyperbilirubinemia ([3]; Grade 1): 1 (2.5) n (%)
TRAE Diarrhea ([3]; Grade 1): 2 (5.0) n (%)
TRAE Fatigue ([3]; Grade 1): 3 (7.5) n (%)
TRAE Nausea ([3]; Grade 1): 3 (7.5) n (%)
TRAE Rash (rash, rash macular, rash maculo-popular) ([3]; Grade 1): 3 (7.5) n (%)
TRAE Thrombocytopenia /platelet count decrease ([3]; Grade 1): 2 (5.0) n (%)
Patients with any TRAE ([3]; Grade 2): 11 (27.5) n (%)
TRAE Anemia ([3]; Grade 2): 2 (5.0) n (%)
TRAE Blood bilirubin increased/hyperbilirubinemia ([3]; Grade 2): 6 (15.0) n (%)
TRAE Diarrhea ([3]; Grade 2): 1 (2.5) n (%)
TRAE Fatigue ([3]; Grade 2): 7 (17.5) n (%)
TRAE Nausea ([3]; Grade 2): 0 n (%)
TRAE Rash (rash, rash macular, rash maculo-popular) ([3]; Grade 2): 1 (2.5) n (%)
TRAE Thrombocytopenia /platelet count decrease ([3]; Grade 2): 2 (5.0) n (%)
Patients with any TRAE ([3]; Grade 3): 6 (15.0) n (%)
TRAE Anemia ([3]; Grade 3): 1 (2.5) n (%)
TRAE Blood bilirubin increased/hyperbilirubinemia ([3]; Grade 3): 4 (10.0) n (%)
TRAE Diarrhea ([3]; Grade 3): 0 n (%)
TRAE Fatigue ([3]; Grade 3): 0 n (%)
TRAE Nausea ([3]; Grade 3): 0 n (%)
TRAE Rash (rash, rash macular, rash maculo-popular) ([3]; Grade 3): 2 (5.0) n (%)
TRAE Thrombocytopenia /platelet count decrease ([3]; Grade 3): 3 (7.5) n (%)
Patients with any TRAE ([3]; Grade 4): 1 (2.5) n (%)
TRAE Anemia ([3]; Grade 4): 0 n (%)
TRAE Blood bilirubin increased/hyperbilirubinemia ([3]; Grade 4): 0 n (%)
TRAE Diarrhea ([3]; Grade 4): 0 n (%)
TRAE Fatigue ([3]; Grade 4): 0 n (%)
TRAE Nausea ([3]; Grade 4): 0 n (%)
TRAE Rash (rash, rash macular, rash maculo-popular) ([3]; Grade 4): 0 n (%)
TRAE Thrombocytopenia /platelet count decrease ([3]; Grade 4): 0 n (%)
Treatment-related increases in transaminases ([3]; between the 100 mg and 400 mg dose levels): Low grade (Grade 1–2)
Severity of thrombocytopenia ([3]; doses between 100 and 200 mg QD): largely Grade 1–2
Effect on ECG parameters ([3]; in vivo): no discernable effect
Time to resolution of erythematous rashes after stopping treatment ([3]; in vivo): ≤ 1 week
Patients with PR interval >200 ms ([3]; maximum post-baseline value): 10.0%
Patients with QRS duration >120 ms ([3]; maximum post-baseline value): 7.5%
Patients with QT/QTc interval >450 ms ([3]; maximum post-baseline value): 15.0%
Patients with QT/QTc interval increase from baseline >30 ms ([3]; maximum post-baseline value): 10.0%
Patients with any TEAE ([3]; n=40): 40 N (%)
TEAE Blood bilirubin increased ([3]; n=40): 9 N (%)
TEAE Decreased appetite ([3]; n=40): 8 N (%)
TEAE Diarrhoea ([3]; n=40): 8 N (%)
TEAE Dyspnoea ([3]; n=40): 8 N (%)
TEAE Fatigue ([3]; n=40): 17 N (%)
TEAE Nausea ([3]; n=40): 13 N (%)
≥ Grade 3 TEAE Bilirubin increased ([3]; n=40): 4 N (%)
Treatment-related clinically significant retinopathy ([3]; ophthalmologic examinations at screening and during treatment): No treatment-related events of clinically significant retinopathy were reported
Maximum tolerated dose (MTD) ([3]; oral, 28-day cycles): 200 mg QD
Increases in unconjugated bilirubin ([3]; patients, across doses): Asymptomatic, exposure-dependent and reversible increases in unconjugated bilirubin were observed starting at 100 mg QD
Patients with SD for 4 months or longer ([4]; 40 patients): 12.5%
Disease control rate (CR+PR+SD≥16 weeks) ([4]; 40 patients, 95%–CI 7.3, 32.8): 17.5%
BOR Not evaluable (NE) ([4]; Total (n=40)): 7 n (%)
BOR Partial response (PR) ([4]; Total (n=40)): 2 n (%)
Duration of partial response ([4]; patient, sex cord stromal cell cancer, 100 mg QD): 28 months
Change in plasma methionine concentrations (methionine): increases in methionine concentrations in a drug exposure-dependent manner up to 200 mg QD
Mean reduction from baseline plasma SAM concentration (SAM; C1D15, 400 mg QD): ~ 54%
Decrease of plasma SAM concentration from baseline, range across doses (SAM; C1D15, 50–200 mg QD and 200 mg BID): 65–70%
Inhibition of UGT1A1 (UGT1A1): inhibit
Retinal finding (mouse): non-reversible retinal atrophy at non-tolerated doses

Nc1nc(=O)n(-c2ccccc2Cl)c2nc(C(F)(F)F)ccc12 [IDE397]
Patients achieving a PR ([5]; Phase 2 expansion, squamous NSCLC and bladder cancer): two out of eight patients
Disease control rate [5, 6]: ~ 94%
Overall response rate [5, 6]: ~ 39%
ctDNA molecular response rate [5, 6]: ~ 81%
